High-throughput results deposited in PubChem by several laboratories.
Compounds with a hit are over-represented: about 9.4% of the library has one in this group of screens.
L major viab: Leishmania major promastigote growth inhibition, primary screen | Leishmania major promastigotes, resazurin fluorescence viability | inhibition, % at 10 µM | 9% of 200,000 active; in the data active means inhibition above about 50%;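 further: promastigotes grown with compound for 44 hours at 28 °C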
Mdm2 MdmX PPI: inhibitors of human Mdm2-MdmX association, primary screen, cell-based, luminescence, split luciferase, SaOS-2, uHTS. Protein Mdm4 (Homo sapiens) + E3 ubiquitin-protein ligase Mdm2 (Homo sapiens), …. SaOS-2 split-luciferase Mdm2/MdmX complementation. inhibition, % at 8 µM. 3% of 330,000 active. AID 485346, 2010;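 active means inhibition of at least 50% at 8 µM in the primary screen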
Target sequence (O15151 whole entry, looked up): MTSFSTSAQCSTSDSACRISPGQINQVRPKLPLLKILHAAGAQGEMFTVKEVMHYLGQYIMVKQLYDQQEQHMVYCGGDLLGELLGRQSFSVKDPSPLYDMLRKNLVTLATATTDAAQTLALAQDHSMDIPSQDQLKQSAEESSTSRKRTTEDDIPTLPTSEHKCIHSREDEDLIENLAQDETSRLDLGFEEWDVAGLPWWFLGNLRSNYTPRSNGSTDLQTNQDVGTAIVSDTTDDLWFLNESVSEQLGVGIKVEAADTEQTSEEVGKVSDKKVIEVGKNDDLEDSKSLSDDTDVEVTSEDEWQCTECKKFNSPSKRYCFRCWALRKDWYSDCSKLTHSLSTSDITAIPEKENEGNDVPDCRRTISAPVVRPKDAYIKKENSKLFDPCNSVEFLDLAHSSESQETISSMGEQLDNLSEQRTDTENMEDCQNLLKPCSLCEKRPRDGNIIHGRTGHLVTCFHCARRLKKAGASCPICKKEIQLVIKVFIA
Target sequence (Q00987 whole entry, looked up): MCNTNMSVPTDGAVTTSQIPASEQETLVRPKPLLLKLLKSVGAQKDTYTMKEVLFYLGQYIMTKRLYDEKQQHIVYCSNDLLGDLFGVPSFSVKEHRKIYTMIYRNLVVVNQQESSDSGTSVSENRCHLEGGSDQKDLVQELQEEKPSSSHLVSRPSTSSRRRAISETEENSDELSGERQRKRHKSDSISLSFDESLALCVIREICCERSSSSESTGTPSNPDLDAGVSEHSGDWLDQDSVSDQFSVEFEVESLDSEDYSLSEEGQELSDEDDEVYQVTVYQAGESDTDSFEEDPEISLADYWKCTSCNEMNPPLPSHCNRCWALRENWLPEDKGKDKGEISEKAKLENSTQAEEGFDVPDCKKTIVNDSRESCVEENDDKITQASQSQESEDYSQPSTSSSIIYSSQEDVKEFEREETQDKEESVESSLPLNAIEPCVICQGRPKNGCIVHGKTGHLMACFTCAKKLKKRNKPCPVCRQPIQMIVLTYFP
SKKanGAS inh: S. pyogenes SKKanGAS growth inhibitors in kanamycin, primary screen, streptokinase expression inhibitor project, SKKanGAS strain, BacTiter-Glo luminescence; AID 1662, 2009; inhibition, % at 7.5 µM; 1.3% of 300,000 active; 6 h;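 active means mean replicate score, as percent of positive control median, at least 50; inconclusive means mean below 50 but one replicate at or above 50; inactive means mean and every replicate below 50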;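 further: strain carries kanamycin resistance gene driven by streptokinase promoter and grows in 40 µg/ml kanamycin; loss of luminescence reflects streptokinase promoter inhibition or plain growth inhibition; 0% = median of DMSO wells and 100% = positive control at its reference dose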
T cruzi repl: inhibitors of intracellular T. cruzi growth, primary screen, luminescence, NIH3T3 host cells | T. cruzi beta-gal in NIH3T3, 90 h | inhibition, % (no concentration beside the values) | 1.4% of 300,000 active | AID 1885, 2009;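 active means mean inhibition across valid replicates above about 55%, limit read from the data; inconclusive means mean below that limit but half or more replicates reach it; inactive means mean below it, under half of replicates reach it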;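 further: signal also drops with host cell toxicity which is not excluded here; 0% = plate median of DMSO wells and 100% = zero luminescence signal; higher percent means less beta-gal luminescence so fewer parasites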
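assay system = mouse NIH/3T3 fibroblasts infected with β-gal-expressing T. cruzi Tulahuen C4 | input = 5,000 NIH/3T3 host cells per well | buffer or medium = DMEM plus 2% FBS | timing = 3 h host attachment, then at least 90 h co-culture | measured by = GalScreen luminescence, 60 min | evaluation = luminescence reflecting intracellular parasite burden, expressed as percent inhibition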
CSC inhib: cancer stem cell viability inhibitors, primary screen, luminescence; inhibition, % at 7.5 µM; cancer stem cell-like cells viability; 1.1% of 300,000 active; in the data active means inhibition above about 75%; inconclusive means no clear call, values can overlap the other calls; tested in HMLE shEcad cells
Beta apoptosis: inhibitors of cytokine-induced beta cell apoptosis, primary screen, luminescence | INS-1E cytokine-induced death, ATP luminescence, 48 h; percent of positive-control rescue, neutral wells zero | protection from apoptosis, % (concentration not given with the values) | 0.8% of 300,000 active | AID 435005, 2010;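 active means Every replicate reaches about 75%, or at least half do and their mean reaches it too, limit read from the data; inconclusive means At least half of replicates reach the limit but their mean does not; inactive means Under half of replicates reach the limit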;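 further: 0% = cytokine-treated negative control wells and 100% = positive control rescue; higher means more ATP so stronger rescue from cytokine killing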
Starred values were filed as active, the others as inactive; ? = inconclusive; . = no result given.

SMILES	L major viab	Mdm2 MdmX PPI	SKKanGAS inh	T cruzi repl	CSC inhib	Beta apoptosis
COc1ccc(C(=O)Nc2ccc3nc(N4CCN(C)CC4)cc(C)c3c2)c(OC)c1	.	36.9	4.4	43.1	3.2	-1.1
CC(OC(=O)c1ccc2c(=O)n3c(nc2c1)CCCCC3)C(=O)Nc1ccc(F)cc1Cl (stereo unspecified)	55.5*	-21.6	4.2	-18.6	-7.0	-13.5
CCOc1cc(/C=C2/C(=O)ON=C2C)ccc1OCc1ccccc1F	58.3*	23.5	7.8	0.4	-31.1	6.2
CCOCCCNC(=O)c1cc2c(-c3ccc(Cl)cc3)nn(C)c2s1	7.2	19.1	-2.1	3.8	13.7	-0.5
Cc1cc(C)c2[nH]c(=O)c(C(c3nnnn3Cc3ccc4c(c3)OCO4)N3CCC(C)CC3)cc2c1 (stereo unspecified)	75.5*	22.9	6.5	52.5	-5.4	2.5
CC(=O)c1ccc(OC(=O)CCN2c3ccccc3Sc3ccccc32)cc1	53.2*	11.6	1.5	-15.0	-5.5	0.0
CC(C)c1c(C(=O)N/N=C/c2ccc(Cl)cc2Cl)nnn1-c1nonc1N	.	16.2	22.3	10.3	-3.2	8.5
O=C(N/N=C/c1cc2c3c(c1O)CCCN3CCC2)c1ccccc1O	100.0*	.	55.2*	58.8*	.	.
CCCN(CCC)CCNC(=O)c1cc2c(-c3ccc(Cl)cc3)nn(C)c2s1	.	23.9	0.1	53.0	102.4*	52.9
O=C(N/N=C\c1cc2c(cc1Cl)OCO2)c1cccs1	.	-24.0	-2.1	8.5	-2.1	7.4
CN(C)c1ccc(CNC(=O)CCS(=O)(=O)c2ccc3c(c2)n(C)c(=O)c(=O)n3C)cc1	.	18.1	-1.7	-13.4	2.5	6.8
O=C1/C(=C/c2ccc([N+](=O)[O-])cc2)C=C(c2ccccc2)N1c1ccccc1	-3.0	14.8	-11.6	17.5	35.2	3.9
CS(=O)(=O)n1nc(-c2ccc(Cl)cc2)nc1N	-3.9	-1.9	-2.2	-5.4	-9.0	0.2
CN(C)c1ccc(C(O)P(=O)(OC2CCCCC2)OC2CCCCC2)cc1 (stereo unspecified)	.	4.2	7.2	20.6	-5.9	-6.2
Cc1cccc(C)c1NC(=S)N(Cc1ccccc1)Cc1cccs1	58.0*	0.4	1.6	15.2	6.9	5.8
CCOC(=O)c1sc(NC(=O)CN2CCN(c3ccc(OC)cc3)CC2)nc1C	.	9.5	6.3	-6.8	.	.
O=C(Nc1ccc(Cl)c(-c2nc3ccccc3[nH]2)c1)c1ccc2c(c1)OCO2	9.4	5.5	17.5	26.5	0.0	2.2
Cc1ccc(S(=O)(=O)c2c(C)nn(C(C)(C)C)c2OC(=O)c2cccs2)cc1	38.6	42.3	4.2	2.3	84.2*	-10.6
Cc1cc(C)c2[nH]c(=O)c(CN(Cc3ccco3)C(=S)NCC3CCCO3)cc2c1 (stereo unspecified)	87.9*	15.9	6.3	-28.1	3.4	3.3
CCOC(=O)Cc1csc(NC(=O)c2cccs2)n1	-2.5	-22.1	5.4	-13.4	1.6	2.0
NS(=O)(=O)c1ccc(NC(=O)CN2CCN(S(=O)(=O)c3cccs3)CC2)cc1	.	22.8	.	.	.	.
O=C(CSc1nnc(CNC(=O)c2ccco2)o1)Nc1ccc(F)cc1	.	5.5	-7.9	7.7	-11.1	-3.9
CC(=O)c1cccc(NC(=O)N2CCC(NC(=O)C34CC5CC(CC(C5)C3)C4)CC2)c1	55.4*	21.0	1.3	26.7	-16.0	4.5
Cc1ccc(C(=O)OCC(=O)NCCNC(=O)COC(=O)c2ccc(C)s2)s1	.	24.4	-6.0	-0.1	0.2	-1.6
Cc1ccc([N+](=O)[O-])cc1S(=O)(=O)NCCc1c(C)[nH]c2ccccc12	95.9*	3.6	-2.8	5.6	-4.8	-6.9
SMILES	L major viab	Mdm2 MdmX PPI	SKKanGAS inh	T cruzi repl	CSC inhib	Beta apoptosis
CN1CCN(C2=Cc3ccccc3Sc3cc(F)c(F)cc32)CC1	100.5*	36.2	12.1	14.4	22.0	1.1
Cc1ccc(-c2csc(NC(=O)COc3ccc(N(C)S(=O)(=O)c4ccc(C)cc4)cc3)n2)cc1	90.4*	10.4	10.9	40.7	-7.9	3.1
CCCCCCN=C1CC(C)(C)CC(=O)/C1=C(/O)CCC	.	4.3	0.3	15.6	-15.9	0.4
Cc1nn(C)c(C)c1S(=O)(=O)N(CC(=O)Nc1ccc2c(c1)OCO2)c1ccc(C(C)C)cc1	50.1*	18.1	.	.	-4.8	.
Cc1ccc(SCCOCCN2CCc3ccccc3C2)cc1	92.2*	-4.0	-2.2	60.5*	48.8	-9.6
CC1CN(CCCCOc2ccc(C(C)C)cc2)CC(C)O1 (stereo unspecified)	91.2*	3.5	1.8	35.8	45.6	.
CCOC(=O)c1sc2nc3c(SCC(=O)O)cc(C(=O)c4ccccc4O)cn3c(=O)c2c1C	-8.9	-0.7	5.5	-14.7	7.2	-11.9
COc1ccc2nc(SCC(=O)N3CCCCCC3)c(C#N)cc2c1	80.2*	-2.9	-5.4	-9.6	-11.6	.
CCCCCC(=O)Nc1nc(C)c(-c2csc(Nc3cc(OC)ccc3OC)n2)s1	50.8*	39.5	14.5	-10.7	?	2.0
Cc1cc(C)n(-c2nc(SCC(=O)Nc3nccs3)c3c4c(sc3n2)COC(C)(C)C4)n1	37.2	41.7	57.9*	-7.1	3.0	19.6
C[C@H](CO)N1C[C@H](C)[C@@H](CN(C)S(=O)(=O)c2ccc(F)cc2)Oc2c(NC(=O)Cc3ccccc3)cccc2C1=O	.	28.2	.	.	.	-6.4
COc1cccc(-c2cc(C(F)(F)F)n3nc(C(=O)N4CCCCC4c4cccnc4)cc3n2)c1 (stereo unspecified)	89.3*	19.0	.	.	8.0	17.4
Cc1ccc(C(=O)COc2nc(C)nc3ccccc23)cc1	-7.2	10.4	1.5	-9.0	.	0.2
O=[N+]([O-])c1ccc(S(=O)(=O)N2CCN(Cc3c[nH]c4ccccc34)CC2)cc1	11.4	15.4	-3.6	74.2*	.	0.4
CCOC(=O)c1c(N)sc(C(=O)Nc2ccccc2)c1C	58.2*	-203.9	6.7	24.6	12.3	12.1
O=C(CCC(=O)c1ccc(F)cc1)Nc1cccc(C(F)(F)F)c1	-8.0	0.6	-5.4	-10.6	7.0	0.8
CN1CCN(C(=O)c2cc3nc(-c4ccccc4)cc(-c4ccccc4)n3n2)CC1	95.4*	30.8	7.4	23.1	9.4	3.8
Cc1cc(/C=N/NC(N)=S)c(O)c(/C=N/NC(N)=S)c1	.	27.9	6.4	0.6	12.7	34.5
